# pIC50: −log10 of the molar value.
# Experiments:
# Dipeptidyl peptidase 2 = Dipeptidyl peptidase 2 (Homo sapiens, UniProt Q9UHL4); assay: Inhibition of recombinant human DPP2
# Procedure, shortened: (§1)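 IC50 reported as the mean ± standard deviation of three independent determinations against each protease.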
# Prolyl endopeptidase FAP = target: T1, Prolyl endopeptidase FAP (Homo sapiens, UniProt Q12884); assay: Inhibition of recombinant human FAP; procedure, shortened: as §1
# T1 sequence (Q12884 whole entry): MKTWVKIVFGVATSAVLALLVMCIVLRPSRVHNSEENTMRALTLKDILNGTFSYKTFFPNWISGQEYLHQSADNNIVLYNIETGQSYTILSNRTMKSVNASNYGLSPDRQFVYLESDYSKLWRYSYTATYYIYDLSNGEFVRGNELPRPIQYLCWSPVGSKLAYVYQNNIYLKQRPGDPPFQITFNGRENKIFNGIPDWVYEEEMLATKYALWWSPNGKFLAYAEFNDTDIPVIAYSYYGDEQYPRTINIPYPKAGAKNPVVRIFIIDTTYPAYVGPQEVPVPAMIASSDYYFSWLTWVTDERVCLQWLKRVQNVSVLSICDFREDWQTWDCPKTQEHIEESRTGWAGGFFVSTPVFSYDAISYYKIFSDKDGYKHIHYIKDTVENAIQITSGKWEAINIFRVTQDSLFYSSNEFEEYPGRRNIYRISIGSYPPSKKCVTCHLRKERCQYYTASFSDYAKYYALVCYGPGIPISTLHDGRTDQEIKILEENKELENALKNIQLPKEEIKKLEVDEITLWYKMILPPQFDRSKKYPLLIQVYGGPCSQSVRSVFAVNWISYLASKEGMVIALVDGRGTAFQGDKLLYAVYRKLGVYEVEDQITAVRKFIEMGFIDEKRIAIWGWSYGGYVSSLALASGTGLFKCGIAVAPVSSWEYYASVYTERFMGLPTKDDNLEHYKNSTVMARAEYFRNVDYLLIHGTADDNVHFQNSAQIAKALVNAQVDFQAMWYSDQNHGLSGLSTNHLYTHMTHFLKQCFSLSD
# Dipeptidyl peptidase 4 = Dipeptidyl peptidase 4 (Homo sapiens, UniProt P27487); assay: Inhibition of human DPP4; procedure, shortened: as §1
# Prolyl endopeptidase = target: T2, Prolyl endopeptidase (Homo sapiens, UniProt P48147); assay: Inhibition of recombinant human PREP; procedure, shortened: as §1
# T2 sequence (P48147 whole entry): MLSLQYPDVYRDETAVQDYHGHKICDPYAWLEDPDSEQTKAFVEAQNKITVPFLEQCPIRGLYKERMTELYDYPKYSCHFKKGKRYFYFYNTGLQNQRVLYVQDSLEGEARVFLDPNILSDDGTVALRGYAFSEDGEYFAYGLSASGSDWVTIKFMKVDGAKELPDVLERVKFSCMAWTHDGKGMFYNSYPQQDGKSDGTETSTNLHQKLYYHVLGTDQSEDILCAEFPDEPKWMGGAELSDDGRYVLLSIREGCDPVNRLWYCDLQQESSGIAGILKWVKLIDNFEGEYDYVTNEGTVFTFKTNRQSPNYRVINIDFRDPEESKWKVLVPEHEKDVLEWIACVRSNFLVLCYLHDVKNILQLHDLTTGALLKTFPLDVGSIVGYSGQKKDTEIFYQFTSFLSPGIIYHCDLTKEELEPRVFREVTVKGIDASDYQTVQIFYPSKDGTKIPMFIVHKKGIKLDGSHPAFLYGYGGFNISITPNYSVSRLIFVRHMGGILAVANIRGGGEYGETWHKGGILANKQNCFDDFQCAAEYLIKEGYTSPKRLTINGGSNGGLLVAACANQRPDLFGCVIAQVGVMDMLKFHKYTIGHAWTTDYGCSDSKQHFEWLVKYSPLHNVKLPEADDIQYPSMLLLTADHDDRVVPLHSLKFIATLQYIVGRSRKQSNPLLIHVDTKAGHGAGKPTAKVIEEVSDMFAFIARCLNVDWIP
# Homo sapiens [1] = species: Homo sapiens; assay: Selectivity index, ratio of IC50 for inhibition of human DPP8 expressed in baculovirus using Ala-Pro-7-amino-4-trifluormethylcoumarin as substrate to IC50 for inhibition of human DPP9 expressed in baculovirus using Gly-Pro-AMC as substrate
# Procedure, shortened: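 Ratio of IC50 against recombinant human DPP8 to IC50 against recombinant human DPP9, i.e. IC50(DPP8)/IC50(DPP9). Each IC50 is the mean of 3 independent measurements ± standard deviation.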
# Homo sapiens [2] = species: Homo sapiens; assay: Selectivity index, ratio of IC50 for inhibition of human DPP8 expressed in baculovirus-infected Sf9 cells to IC50 for inhibition of human DPP9
# Procedure, shortened: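 Selectivity is computed as IC50(DPP8)/IC50(DPP9). Each IC50 was measured against recombinant human DPP8 or DPP9 and is the mean of three independent measurements ± standard deviation.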
# Chain of Dipeptidyl peptidase 4 (P27487 whole entry): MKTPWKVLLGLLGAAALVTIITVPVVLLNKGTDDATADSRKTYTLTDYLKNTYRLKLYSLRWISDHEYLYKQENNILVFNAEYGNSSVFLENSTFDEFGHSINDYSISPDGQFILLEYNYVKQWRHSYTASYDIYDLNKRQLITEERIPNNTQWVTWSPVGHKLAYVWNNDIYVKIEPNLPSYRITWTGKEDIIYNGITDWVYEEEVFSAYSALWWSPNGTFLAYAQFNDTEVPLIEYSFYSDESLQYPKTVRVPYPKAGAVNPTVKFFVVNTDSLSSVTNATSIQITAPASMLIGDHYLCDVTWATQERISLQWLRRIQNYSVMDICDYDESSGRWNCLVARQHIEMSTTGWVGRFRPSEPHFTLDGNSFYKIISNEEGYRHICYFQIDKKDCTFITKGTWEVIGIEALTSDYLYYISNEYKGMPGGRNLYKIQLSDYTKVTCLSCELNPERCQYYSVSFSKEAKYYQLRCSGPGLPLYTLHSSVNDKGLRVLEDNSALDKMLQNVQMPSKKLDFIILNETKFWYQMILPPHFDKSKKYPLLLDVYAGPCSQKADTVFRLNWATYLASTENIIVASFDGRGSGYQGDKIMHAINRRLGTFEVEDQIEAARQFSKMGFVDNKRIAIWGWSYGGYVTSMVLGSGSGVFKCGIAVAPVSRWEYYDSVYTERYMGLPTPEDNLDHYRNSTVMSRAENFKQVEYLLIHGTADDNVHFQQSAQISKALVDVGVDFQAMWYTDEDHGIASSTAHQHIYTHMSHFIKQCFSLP
compound,measurement,setting,value
O=C(CCCCC1SCC2NC(=O)NC21)NCCOCCNC(=O)NC12CC3CC(CC(NCC(=O)N4Cc5cc(F)c(F)cc5C4)(C3)C1)C2 (stereo unspecified),pIC50,Dipeptidyl peptidase 2,< 5.30
same,pIC50,Prolyl endopeptidase FAP,< 5.00
same,pIC50,Dipeptidyl peptidase 4,< 5.00
same,pIC50,Prolyl endopeptidase,< 5.00
CC(C)[C@H](N)C(=O)N1CCC[C@H]1B(O)O,Ratio IC50,Homo sapiens [1],3
CN(C)c1cccc2c(S(=O)(=O)NCCOCCOC(=O)NC34CC5CC(CC(NCC(=O)N6Cc7ccc(F)cc7C6)(C5)C3)C4)cccc12,pIC50,Dipeptidyl peptidase 2,< 5.30
same,pIC50,Prolyl endopeptidase FAP,< 5.00
same,pIC50,Dipeptidyl peptidase 4,< 5.00
same,pIC50,Prolyl endopeptidase,< 5.00
O=C(CCCCC1SCC2NC(=O)NC21)NCCOCCOC(=O)NC12CC3CC(CC(NCC(=O)N4Cc5cc(F)c(F)cc5C4)(C3)C1)C2 (stereo unspecified),pIC50,Dipeptidyl peptidase 2,< 5.30
same,pIC50,Prolyl endopeptidase FAP,< 5.00
same,pIC50,Dipeptidyl peptidase 4,< 5.00
same,pIC50,Prolyl endopeptidase,< 5.00
O=C(CCCCC1SCC2NC(=O)NC21)NCCOCCNC(=O)NC12CC3CC(CC(NCC(=O)N4Cc5ccc(F)cc5C4)(C3)C1)C2 (stereo unspecified),pIC50,Dipeptidyl peptidase 2,< 5.30
same,pIC50,Prolyl endopeptidase FAP,< 5.00
same,pIC50,Dipeptidyl peptidase 4,< 5.00
same,pIC50,Prolyl endopeptidase,< 5.00
CC[N+]1=C(/C=C/C=C2/N(CCCCCC(=O)NC34CC5CC(CC(NCC(=O)N6Cc7cc(F)c(F)cc7C6)(C5)C3)C4)c3ccc(S(=O)(=O)O)cc3C2(C)C)C(C)(C)c2cc(S(=O)(=O)[O-])ccc21,pIC50,Dipeptidyl peptidase 2,< 5.30
same,pIC50,Prolyl endopeptidase FAP,< 5.00
same,pIC50,Dipeptidyl peptidase 4,< 5.00
same,pIC50,Prolyl endopeptidase,< 5.00
O=C(NC12CC3CC(CC(NCC(=O)N4Cc5ccc(F)cc5C4)(C3)C1)C2)OCCOCCNc1ccc([N+](=O)[O-])c2nonc12,pIC50,Dipeptidyl peptidase 2,< 5.30
same,pIC50,Prolyl endopeptidase FAP,< 5.00
same,pIC50,Dipeptidyl peptidase 4,6.36
same,pIC50,Prolyl endopeptidase,< 5.00
O=C(NC12CC3CC(CC(NCC(=O)N4Cc5cc(F)c(F)cc5C4)(C3)C1)C2)OCCOCCNc1ccc([N+](=O)[O-])c2nonc12,pIC50,Dipeptidyl peptidase 2,< 5.30
same,pIC50,Prolyl endopeptidase FAP,< 5.00
same,pIC50,Dipeptidyl peptidase 4,5.77
same,pIC50,Prolyl endopeptidase,< 5.00
O=C(CCCCC1SCC2NC(=O)NC21)NCCOCCOCCNC(=O)NC12CC3CC(CC(NCC(=O)N4Cc5ccc(F)cc5C4)(C3)C1)C2 (stereo unspecified),pIC50,Dipeptidyl peptidase 2,< 5.30
same,pIC50,Prolyl endopeptidase FAP,< 5.00
same,pIC50,Dipeptidyl peptidase 4,< 5.00
same,pIC50,Prolyl endopeptidase,< 5.00
O=C(CCCCC1SCC2NC(=O)NC21)NCCOCCOCCNC(=O)NC12CC3CC(CC(NCC(=O)N4Cc5cc(F)c(F)cc5C4)(C3)C1)C2 (stereo unspecified),pIC50,Dipeptidyl peptidase 2,< 5.30
same,pIC50,Prolyl endopeptidase FAP,< 5.00
same,pIC50,Dipeptidyl peptidase 4,< 5.00
same,pIC50,Prolyl endopeptidase,< 5.00
O=C(CCCCC1SCC2NC(=O)NC21)NCCOCCOC(=O)NC12CC3CC(CC(NCC(=O)N4Cc5ccc(F)cc5C4)(C3)C1)C2 (stereo unspecified),pIC50,Dipeptidyl peptidase 2,< 5.30
same,pIC50,Prolyl endopeptidase FAP,< 5.00
same,pIC50,Dipeptidyl peptidase 4,< 5.00
same,pIC50,Prolyl endopeptidase,< 5.00
CN(C)c1cccc2c(S(=O)(=O)NCCOCCOC(=O)NC34CC5CC(CC(NCC(=O)N6Cc7cc(F)c(F)cc7C6)(C5)C3)C4)cccc12,pIC50,Dipeptidyl peptidase 2,< 5.30
same,pIC50,Prolyl endopeptidase FAP,< 5.00
same,pIC50,Dipeptidyl peptidase 4,< 5.00
same,pIC50,Prolyl endopeptidase,< 5.00
N[C@@H](CC(=O)N1CCN(C(c2ccc(F)cc2)c2ccc(F)cc2)CC1)C(=O)N1Cc2ccccc2C1,Ratio IC50,Homo sapiens [2],4

# Reference: ChEMBL document CHEMBL5500351, “Active site-directed probes targeting dipeptidyl peptidases 8 and 9” (Eur J Med Chem, 2024)
